Our source for the fluorescence artifact activation values is PubChem BioAssay AID504382 (The Scripps Research Institute Molecular Screening Center, 2011).

In all, about 2,500 compounds went through this assay and about 460 (18%) were called active. A selection follows. A number with no mark means an inactive call.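 How the source made its calls: active means mean activation above a cutoff of low control average plus 3 SD from the earlier screen (cut at about 12% in these data); inactive means the rest.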

This assay in a line: compound fluorescence interference without thin filaments, confirmation, artefact control for cardiac RTF calcium sensitizer project, biochemical (AID 504382). The conditions noted are these: IANBD fluorescence interference counterscreen, buffer, EC20 Ca2+; at 7.2 µM; hits give high values; scaled: EC20 calcium 0, EC100 calcium 100. Summed up:
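timing = compound incubation 15 min at 25 °C before fluorescence reading | technique = fluorescence at 480 nm excitation, 540 nm emission | evaluation = interference relative to controls | replication = triplicate wells per compound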
(Counterscreens check selectivity or assay interference.)
Turning to `COc1cc(N2CCCC2)c(OC)cc1/C=C(/C#N)c1ccc(Br)cc1`, the fluorescence artifact activation was 0.93%.

As to `CCOC(=O)c1sc(-c2ccc(F)cc2)cc1NC(=O)Nc1ccccc1OC`, the fluorescence artifact activation is 7.09%.

As to `CN(C)c1ccc(/C=C(\C#N)C(=O)c2ccccc2)cc1`, the fluorescence artifact activation is 0.22%.

`CCOc1ccc(S(=O)(=O)n2ccnc2)c2ccccc12`: the fluorescence artifact activation was 2.67%.

For `CCCCC1OC23CCCCC2C(C#N)(C#N)C1(C#N)C(=N)O3` (stereo unspecified), the fluorescence artifact activation is 3.08%.

As to `COc1ccc(-n2c(O)c(/C=N/NS(=O)(=O)c3cccc([N+](=O)[O-])c3)c3ccccc3c2=O)cc1OC`, the fluorescence artifact activation was 0.15%.

Regarding `CCOCCCNS(=O)(=O)c1ccc(NC(=O)c2ccc(OC)c([N+](=O)[O-])c2)cc1`, the fluorescence artifact activation was 0.52%.

Take `CCOc1cc(N(CC)CC)ccc1/C=C(/C#N)c1nc2ccccc2[nH]1`: the fluorescence artifact activation is 0.26%.

Turning to `CC1(C)CC(=O)C2=C(C1)OC(N)=C(C#N)C21CCN(Cc2ccccc2)CC1`, the fluorescence artifact activation was 0.25%.

As to `CCNC(=O)/C(C#N)=C/c1c(N2CCN(Cc3ccc4c(c3)OCO4)CC2)nc2c(C)cccn2c1=O`, the fluorescence artifact activation is 0.06%.

With `CCC12CN3CCN(CC(C3)/C1=N\NC(=O)Nc1ccccc1)C2`, the fluorescence artifact activation is -0.04%.

For `CCNC(=S)N/N=C/c1sc(N2CCCCC2)nc1-c1cccs1`, the fluorescence artifact activation was 0.09%.

`COc1ccc(C)cc1Nc1n[n+](-c2ccccc2)c(-c2cc([N+](=O)[O-])cc(OC)c2O)s1`: the fluorescence artifact activation was -0.11%.

For the molecule `Cc1cccc(OCCNc2ccc(C(F)(F)F)cc2[N+](=O)[O-])c1`, the fluorescence artifact activation is 43.7% (active).

For `N=C1/C(=C\c2coc3ccccc3c2=O)C(=O)N=C2SC=CN12`, the fluorescence artifact activation was -0.01%.

Regarding `CCCCC1=CC2=C(c3ccco3)C(=O)C(C)(OC(=O)c3ccc(OC)cc3)C(=O)C2=CN1CCc1ccccn1` (stereo unspecified), the fluorescence artifact activation is 5.57%.

As to `COc1cc(/C=C/c2sc3ccccc3[n+]2CCCS(=O)(=O)[O-])ccc1O`, the fluorescence artifact activation was 1.3%.

Consider `CC1=NN(c2ccc(C)c(C)c2)C(=O)/C1=C/c1ccc2c(c1)n(C)c(=O)n2C`, for which the fluorescence artifact activation was 16.1% (active).

Consider `COc1cccc(CC(NC(C)=O)C(=O)NC2CCN(c3nc(C)cc(C)c3C#N)CC2)c1OC` (stereo unspecified), for which the fluorescence artifact activation is 6.12%.

Take `COC(=O)c1cc2c(=O)c3ccccc3oc2nc1/C=C/N(C)C`: the fluorescence artifact activation was 0.12%.

Regarding `COc1ccc(/C(C)=N/N2C(=O)c3ccccc3NC2c2ccc(O)c(OC)c2)cc1` (stereo unspecified), the fluorescence artifact activation is 0.69%.

For the molecule `Nc1c(C(=O)Nc2ccc(S(=O)(=O)N3CCCC3)cc2)sc2nc3ccc(OC(F)(F)F)cc3cc12`, the fluorescence artifact activation was 0.16%.

On to `CC(COC(=O)c1ccccc1)(COC(=O)c1ccccc1)/[N+]([O-])=C/c1ccccc1`, for which the fluorescence artifact activation was 9.45%.

For `O=C(COC(=O)/C=C/c1ccccc1[N+](=O)[O-])NNC(=O)c1ccc(F)cc1`, the fluorescence artifact activation was 0.09%.

Regarding `Cc1ccccc1-n1nnnc1SCC(C)C`, the fluorescence artifact activation is 32.8% (active).

With `Cc1ccc(CNC(=O)CCn2cc(-c3ccc(C)cc3)nc2-c2ccncc2)cc1`, the fluorescence artifact activation was 18.1% (active).

In the case of `COc1cccc(CNC(=O)CCS(=O)(=O)c2cc3c(cc2C)NC(=O)CO3)c1`, the fluorescence artifact activation was 0.09%.

Consider `Cc1ccc(OCCCC(=O)NC2CCCCC2)cc1`, for which the fluorescence artifact activation is 0%.

As for `Cc1cc(C)n(NC(=S)NC2CCCCC2)c(=O)c1C#N`, the fluorescence artifact activation is -0.01%.

Turning to `C[C@H](CO)N1C[C@H](C)[C@@H](CN(C)S(=O)(=O)c2cccs2)Oc2c(NC(=O)Nc3ccc4c(c3)OCO4)cccc2C1=O`, the fluorescence artifact activation was 2.08%.

In the case of `Cn1c(=O)cc(N)n(Cc2ccccc2)c1=O`, the fluorescence artifact activation was 14.3% (active).

As for `COC(=O)C1=C(C(=O)OC)[C@@H]2Nc3ccccc3[C@@]23C[C@@H](C(=O)OC)N(C(=O)c2cccs2)C3=N1`, the fluorescence artifact activation is 11.6%.

As for `CCN1/C(=C/c2ccc3cc(C)ccc3[n+]2CC)Sc2ccccc21`, the fluorescence artifact activation is 15.3% (active).

For the molecule `CCN1C(=O)/C(=C/C=C2\N(CC)c3cc(S(=O)(=O)N(C)C)ccc3N2c2ccccc2)SC1=S`, the fluorescence artifact activation was 0.15%.

On to `O=C(c1c[nH]c(C(=O)C(Cl)(Cl)Cl)c1)c1c(F)cccc1F`, for which the fluorescence artifact activation was 1460% (active).

As to `CCC(CC)C(=O)c1c[nH]c(C(=O)N2CCN(c3ccccc3F)CC2)c1`, the fluorescence artifact activation is 17% (active).

Turning to `N#Cc1cccc(NC(=S)Nc2ccccc2)c1`, the fluorescence artifact activation is 0.03%.

For `COC(=O)CCN(C(=O)c1ccc([N+](=O)[O-])cc1)c1ccccn1`, the fluorescence artifact activation was 4.76%.

In the case of `COc1ccc(NC(=O)CNS(=O)(=O)c2cccs2)cc1`, the fluorescence artifact activation is -0.02%.

Take `CC(C)CCN1C(=O)c2cccc3c(N)ccc(c23)C1=O`: the fluorescence artifact activation is 1.45%.

For the molecule `Cn1cc(/C=C/c2cc[n+](C)cc2)c2cc(Cl)ccc21`, the fluorescence artifact activation was 0.1%.

Turning to `Cc1ccc(C(=O)NCC(=O)OCC(=O)N(CC(C)C)c2c(N)n(Cc3ccccc3)c(=O)[nH]c2=O)cc1`, the fluorescence artifact activation is 0.05%.

As for `COc1ccc(CCNC(=O)CN(C)S(=O)(=O)c2ccc3c(c2)CCC(=O)N3)cc1OC`, the fluorescence artifact activation is -0.01%.

As for `Cc1cc2nc3c(=O)n(CCc4ccccc4)c(=O)[nH]c3nc2cc1N`, the fluorescence artifact activation was 0.7%.

Turning to `N#Cc1ccc(CSc2nnc(-c3cnccn3)o2)cc1`, the fluorescence artifact activation is 45.1% (active).

For `CCN(CC)c1ccc(/C=C2\C(=O)c3ccc(C(=O)O)cc3C2=O)cc1`, the fluorescence artifact activation is 8.82%.

`C(=N\Nc1nnnn1-c1ccccc1)/c1ccncc1`: the fluorescence artifact activation was 0.02%.

Regarding `CCN1CC=C2C(C1)C(c1ccc(Cl)s1)C(C#N)=C(N)C2(C#N)C#N` (stereo unspecified), the fluorescence artifact activation is 2.16%.

Regarding `CC1CC(C)CN(C(=O)COC(=O)CCc2nc3ccccc3c(=O)[nH]2)C1` (stereo unspecified), the fluorescence artifact activation is -0.03%.

On to `CN(C)c1ccc(/C=C/c2ccc3ccccc3n2)cc1`, for which the fluorescence artifact activation is 0.06%.

As to `CC(=O)n1c(C=Nc2ccc(Cl)cc2)c(O)c2ccccc21`, the fluorescence artifact activation is 0.42%.

For `CC(C)(C)NCc1cc(Cl)ccc1OCc1cccs1`, the fluorescence artifact activation was 13.9% (active).

For the molecule `CCn1c(O)c(/C=N/N=C/c2ccccc2)c2ccc(C3=NNC(=O)CC3)cc21`, the fluorescence artifact activation is 0.02%.

With `COc1cc(/C=N/NC(=O)c2cc(-c3ccccc3Cl)nc3ccccc23)cc(OC)c1O`, the fluorescence artifact activation was 8.56%.

With `N#Cc1c(N)oc(-c2ccccc2)c1-c1ccccc1`, the fluorescence artifact activation is 4.93%.

Take `Oc1ccc2ccc3cccc[n+]3c2c1`: the fluorescence artifact activation is 12.9% (active).

On to `Cc1cc(C)c(/C=C2\C(=O)Nc3ccccc32)[nH]1`, for which the fluorescence artifact activation was 4.55%.

On to `N#C/C(=C/c1ccc(N2CCCCC2)o1)C(=O)Nc1ccc2ccccc2c1`, for which the fluorescence artifact activation is 52.8% (active).

As for `COc1ccc(N2CCN(c3ccc([N+](=O)[O-])cc3Cl)CC2)cc1`, the fluorescence artifact activation is 18.2% (active).

Turning to `Cn1nc(C(F)(F)F)c(-c2ccc(Br)cc2)c1NC(=O)c1ccco1`, the fluorescence artifact activation is 0.14%.

On to `CN(Cc1ccccc1)C(=O)N1CCOCC1`, for which the fluorescence artifact activation is 0.11%.
